Measurements from ChEMBL document CHEMBL4118059, “Hirsutane-Type Sesquiterpenes with Inhibitory Activity of Microglial Nitric Oxide Production from the Red Alga-Derived Fungus Chondrostereum sp. NTOU4196” (J Nat Prod, 2017).

Columns and labels:
[1] = Cytotoxicity against LPS-induced mouse BV2 cells assessed as cell viability at 20 uM pretreated for 15 mins followed by LPS-stimulation measured after 24 hrs by MTT assay relative to control; type: cell-based, BV-2; details: LPS-stimulated BV2 cells, read-out: Activity
Method in brief: (§1)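 BV-2 cells, LPS-activated, exposed to compounds at 2–20 μM. Viability was measured by MTT assay and expressed as mean ± SD of three independent experiments.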

[2] = Cytotoxicity against LPS-induced mouse BV2 cells assessed as cell viability at 10 uM pretreated for 15 mins followed by LPS-stimulation measured after 24 hrs by MTT assay relative to control; type: cell-based, BV-2; details: LPS-stimulated BV2 cells, read-out: Activity; method in brief: as §1
BV-2 [3] = assay: Antineuroinflammatory activity in mouse BV2 cells assessed as inhibition of LPS-induced nitric oxide production by measuring nitrite levels at 20 uM pretreated for 15 mins followed by LPS-stimulation measured after 24 hrs by colorimetric method (reference value: 15 +/- 1 uM); type: functional
[4] = Cytotoxicity against LPS-induced mouse BV2 cells assessed as cell viability at 5 uM pretreated for 15 mins followed by LPS-stimulation measured after 24 hrs by MTT assay relative to control; type: cell-based, BV-2; details: LPS-stimulated BV2 cells, read-out: Activity; method in brief: as §1
[5] = Cytotoxicity against LPS-induced mouse BV2 cells assessed as cell viability at 2 uM pretreated for 15 mins followed by LPS-stimulation measured after 24 hrs by MTT assay relative to control; type: cell-based, BV-2; details: LPS-stimulated BV2 cells, read-out: Activity; method in brief: as §1
BV-2 [6] = assay: Antineuroinflammatory activity in mouse BV2 cells assessed as inhibition of LPS-induced nitric oxide production pretreated for 15 mins followed by LPS-stimulation measured after 24 hrs by colorimetric method; type: functional, cell-based
BV-2 [7] = assay: Antineuroinflammatory activity in mouse BV2 cells assessed as inhibition of LPS-induced nitric oxide production at 20 uM pretreated for 15 mins followed by LPS-stimulation measured after 24 hrs by colorimetric method relative to control; type: functional
BV-2 [8] = assay: Antineuroinflammatory activity in mouse BV2 cells assessed as inhibition of LPS-induced nitric oxide production at 5 uM pretreated for 15 mins followed by LPS-stimulation measured after 24 hrs by colorimetric method relative to control; type: functional

| Compound | viability at 24 h, 20 µM [1] [%] | viability at 24 h, 10 µM [2] [%] | Activity (BV-2 [3]) [µM] | other results |
| --- | --- | --- | --- | --- |
| C=C1C(=O)C[C@]2(O)[C@H](O)C3=C(CC(C)(C)C3=O)[C@]12C | 69 | 89 | 10 | viability at 24 h, 5 µM [4]: 95%; viability at 24 h, 2 µM [5]: 95% |
| C[C@@H]1[C@@H](O)C[C@]2(O)[C@H](O)[C@H]3CC(C)(C)C[C@H]3[C@]12C | 83 | – | 12 | – |
| COc1cc(/C=C/C(=O)CC(=O)/C=C/c2ccc(O)c(OC)c2)ccc1O [CURCUMIN] | – | – | – | IC50 (BV-2 [6]): 6 µM |
| C=C1C(=O)C[C@@]2(OC)C[C@]3(O)CC(C)(C)C[C@@H]3[C@]12C | 11 | 11 | 4 | viability at 24 h, 5 µM [4]: 30%; viability at 24 h, 2 µM [5]: 47% |
| C[C@@H]1[C@@H](O)C[C@]2(O)CC3=C(CC(C)(C)C3=O)[C@]12C | 97 | – | 11.6 | – |
| C[C@@H]1C(=O)C[C@]2(O)C[C@@]3(O)CC(C)(C)C[C@H]3[C@]12C | 83 | – | 12 | – |
| C[C@H]1C(=O)C=C2C=C3C(=O)C(C)(C)C[C@@]3(O)[C@@]21C | 11 | 23 | 4 | – |
| C[C@H]1C(=O)C[C@]2(O)C[C@@]3(O)CC(C)(C)C[C@H]3[C@]12C | – | – | 11 | – |
| C[C@H]1C(=O)C=C2C=C3[C@@H](O)C(C)(C)C[C@@]3(O)[C@@]21C | 71 | – | 12 | – |
| C=C1[C@H](O)C[C@]2(O)C[C@]3(O)CC(C)(C)C[C@]3(O)[C@]12C | 67 | 73 | 8 | inhibition (BV-2 [6]): Dose-dependent effect; inhibition at 20 µM (BV-2 [7]): 47%; viability at 24 h, 5 µM [4]: 82%; viability at 24 h, 2 µM [5]: 93% |
| C[C@@H]1[C@@H](O)C[C@]2(O)C=C3C(=CC(C)(C)[C@@H]3O)[C@]12C | 93 | – | 11 | – |
| C=C1C(=O)C=C2C=C3[C@@H](O)C(C)(C)C[C@@]3(O)[C@]12C | 39 | 77 | 8 | inhibition at 5 µM (BV-2 [8]): 53%; inhibition (BV-2 [6]): Dose-dependent effect; viability at 24 h, 5 µM [4]: 87%; viability at 24 h, 2 µM [5]: 94% |
| C=C1C(=O)C=C2C[C@@]3(O)CC(C)(C)C[C@H]3[C@]12C | 12 | 22 | 4 | – |
| C[C@H]1[C@H](O)C[C@@]2(O)C[C@]3(O)CC(C)(C)C[C@@H]3[C@@]12C | – | – | 13 | – |
| C[C@@H]1[C@@H](O)C[C@]2(O)[C@H](O)C3=CC(C)(C)C[C@H]3[C@]12C | 87 | – | 14 | – |
| C[C@H]1[C@@H](O)C[C@]2(O)C[C@@]3(O)CC(C)(C)C[C@H]3[C@]12C | – | – | 13 | – |
